Measurements taken from PMC10500653 (ACS Omega, 2023).
Read-outs that look alike come from different tables or passages of the source.

Key:
[1] = system: HuCCA-1 cholangiocarcinoma cell line; assay: Cytotoxicity assay; type: cell-based; conditions: Homo sapiens, HuCC-A1, 48 h, read-out: Cytotoxic activity IC50, HuCCA-1
Procedure, shortened: (§1)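 Cells were pre-plated in medium, then an equal volume of medium holding serial dilutions of the test compound was added to reach the final concentrations. Controls were DMSO (negative) and etoposide and/or doxorubicin (positive). Plates were incubated a further 48 h and surviving cells were counted by MTT. IC50 is the concentration giving 50% growth inhibition relative to the DMSO control.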

[2] = system: HepG2 hepatocellular carcinoma cell line; assay: Cytotoxicity assay; type: cell-based, human; conditions: for IC50: Homo sapiens, HepG2, 48 h; for Cytotoxic activity IC50, HepG2: 48 h, MTT
Procedure, shortened: as §1

[3] = system: A549 lung carcinoma cell line; assay: Cytotoxicity assay; type: cell-based, human; conditions: for IC50: Homo sapiens, A549, 48 h
Procedure, shortened: as §1

[4] = system: MOLT-3 lymphoblastic leukemia cell line; assay: Cytotoxicity assay; type: cell-based; conditions: Homo sapiens, MOLT-3, 48 h, read-out: Cytotoxic activity IC50, MOLT-3
Procedure, shortened: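 MOLT-3 cells received an equal volume of additional medium with serial dilutions of the test compound to reach the final concentrations. DMSO served as the negative control and etoposide and/or doxorubicin as the positive control. After a further 48 h incubation, surviving cells were counted by XTT. IC50 is the concentration inhibiting growth by 50% versus the DMSO control.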

[5] = system: T47D hormone-dependent breast cancer; assay: Cytotoxicity assay; type: cell-based; conditions: Homo sapiens, 48 h, read-out: Cytotoxic activity IC50, T47D
Procedure, shortened: as §1

[6] = system: MDA-MB-231 hormone-independent breast cancer; assay: Cytotoxicity assay; type: cell-based; conditions: Homo sapiens, MDA-MB-231, 48 h, read-out: Cytotoxic activity IC50, MDA-MB-231
Procedure, shortened: as §1

Cytotoxicity assay = type: cell-based; conditions: human, MRC-5 normal embryonic lung cells
Procedure, shortened: as §1

FGFR1 tyrosine kinase = FGFR1 tyrosine kinase (Homo sapiens, UniProt P11362); assay: ADP-Glo kinase assay, FGFR1; type: biochemical; conditions: for inhibition at 1 µM: read-out: % inhibition of FGFR1
[7] = read-out: Cytotoxic activity IC50, HepG2
[8] = read-out: Cytotoxic activity IC50, A549
[9] = read-out: Cytotoxic activity, HepG2 (class NC)

FGFR1 tyrosine kinase, sequence (P11362 22-822): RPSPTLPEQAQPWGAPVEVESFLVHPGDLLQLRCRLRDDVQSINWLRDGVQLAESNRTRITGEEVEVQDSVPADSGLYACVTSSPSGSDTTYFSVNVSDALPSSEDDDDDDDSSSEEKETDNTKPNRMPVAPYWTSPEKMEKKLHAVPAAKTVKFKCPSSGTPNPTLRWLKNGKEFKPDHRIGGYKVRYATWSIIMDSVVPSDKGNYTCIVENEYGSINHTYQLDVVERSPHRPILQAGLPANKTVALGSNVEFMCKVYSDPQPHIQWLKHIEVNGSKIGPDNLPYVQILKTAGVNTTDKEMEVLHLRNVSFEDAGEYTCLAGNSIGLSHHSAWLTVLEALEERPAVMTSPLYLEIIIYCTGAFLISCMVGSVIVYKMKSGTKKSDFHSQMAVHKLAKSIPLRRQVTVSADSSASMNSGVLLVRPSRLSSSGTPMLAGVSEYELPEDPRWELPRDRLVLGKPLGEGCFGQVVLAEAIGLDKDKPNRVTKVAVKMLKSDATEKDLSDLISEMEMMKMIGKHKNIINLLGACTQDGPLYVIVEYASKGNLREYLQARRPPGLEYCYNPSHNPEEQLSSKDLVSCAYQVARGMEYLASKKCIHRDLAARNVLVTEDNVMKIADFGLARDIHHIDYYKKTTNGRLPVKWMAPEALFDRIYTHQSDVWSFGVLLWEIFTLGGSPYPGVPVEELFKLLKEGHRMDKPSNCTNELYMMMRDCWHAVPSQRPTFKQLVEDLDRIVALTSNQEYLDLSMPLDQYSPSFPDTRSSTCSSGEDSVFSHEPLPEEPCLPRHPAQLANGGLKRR

| Compound | IC50 (FGFR1 tyrosine kinase) [µM] | inhibition at 1 µM (FGFR1 tyrosine kinase) [%] | IC50 [1] [µM] | IC50 [2, 7] [µM] | IC50 [3, 8] [µM] | IC50 [4] [µM] | IC50 [5] [µM] | IC50 [6] [µM] | IC50 at 48 h (Cytotoxicity assay) [µM] | Cytotoxic activity IC50, HepG2 [2] | IC50 [2, 9] [µg/mL] | Cytotoxic activity IC50, A549 ([3]; A549, 48 h, MTT) | IC50 ([3]; read-out: Cytotoxic activity, A549 (class NC)) [µg/mL] |
| --- | --- | --- | --- | --- | --- | --- | --- | --- | --- | --- | --- | --- | --- |
| COc1cccc(/C=C/C(=O)c2cccc(NC3=C(Cl)C(=O)c4ccccc4C3=O)c2)c1OC [Compound 1, (E)-2-Chloro-3-((3-(3-(2,3-dimethoxyphenyl)acryloyl)phenyl)amino)naphthalene-1,4-dione] | 0.00091 ± 8e-05 | > 70 | 1.16 ± 0.4 | 5.13 ± 0.15 | 6.12 ± 1.56 | 1.24 ± 0.03 | 1.81 ± 0.04 | 1.08 ± 0.12 | 4.96 ± 0.14 |  |  |  |  |
| COc1cccc2c1C(=O)c1c(O)c3c(c(O)c1C2=O)C[C@@](O)(C(=O)CO)C[C@@H]3O[C@H]1C[C@H](N)[C@H](O)[C@H](C)O1 [doxorubicin, reference compound] |  |  | 0.42 ± 0.02 | 0.57 ± 0.05 | 0.37 ± 0.02 |  | 0.84 ± 0.01 | 1.84 ± 0.13 | 2.79 ± 0.11 |  |  |  |  |
| COc1cc(/C=C/C(=O)c2cccc(NC3=C(Cl)C(=O)c4ccccc4C3=O)c2)cc(OC)c1OC [Compound 3, (E)-2-Chloro-3-((3-(3-(3,4,5-trimethoxyphenyl)acryloyl)phenyl)amino)naphthalene-1,4-dione] |  |  | 4.72 ± 0.48 | 16.9 ± 0.74 | 51.6 ± 10.3 | 0.99 ± 0.12 | 1.15 ± 0.08 | 1.05 ± 0.04 | 2.52 ± 0.26 |  |  |  |  |
| COc1cccc(/C=C/C(=O)c2ccc(NC3=C(Cl)C(=O)c4ccccc4C3=O)cc2)c1 [Compound 6, (E)-2-Chloro-3-((4-(3-(3-methoxyphenyl)acryloyl)phenyl)amino)naphthalene-1,4-dione] |  |  | 11.1 ± 0.37 | 6.88 ± 2.72 | 13.5 ± 1.49 | 1.78 ± 0.06 | 2.1 ± 0.12 | 1.31 ± 0.03 | 2.69 ± 0.15 |  |  |  |  |
| COc1ccc(/C=C/C(=O)c2cccc(NC3=C(Cl)C(=O)c4ccccc4C3=O)c2)c(OC)c1OC [Compound 2, (E)-2-Chloro-3-((3-(3-(2,3,4-trimethoxyphenyl)acryloyl)phenyl)amino)naphthalene-1,4-dione] | 0.0015 ± 0.00028 | > 70 | 8.87 ± 1.03 | 16.3 ± 0.44 | 33.5 ± 0.17 | 1.81 ± 0.05 | 2.32 ± 0.08 | 1.79 ± 0.12 | 2.6 ± 0.04 |  |  |  |  |
| COc1cc([C@@H]2c3cc4c(cc3[C@@H](O[C@@H]3O[C@@H]5CO[C@@H](C)O[C@H]5[C@H](O)[C@H]3O)[C@H]3COC(=O)[C@H]23)OCO4)cc(OC)c1O [etoposide, reference compound] |  |  |  | 33.98 ± 0.01 |  | 0.041 ± 0.003 |  |  |  |  |  |  |  |

Now from value to compound, other results behind:

| IC50 (FGFR1 tyrosine kinase) [µM] | inhibition at 1 µM (FGFR1 tyrosine kinase) [%] | Compound | IC50 [1] [µM] | IC50 [2, 7] [µM] | IC50 [3, 8] [µM] | IC50 [4] [µM] | IC50 [5] [µM] | IC50 [6] [µM] | IC50 at 48 h (Cytotoxicity assay) [µM] | Cytotoxic activity IC50, HepG2 [2] | IC50 [2, 9] [µg/mL] | Cytotoxic activity IC50, A549 ([3]; A549, 48 h, MTT) | IC50 ([3]; read-out: Cytotoxic activity, A549 (class NC)) [µg/mL] |
| --- | --- | --- | --- | --- | --- | --- | --- | --- | --- | --- | --- | --- | --- |
| 0.00085 ± 8e-05 | > 70 | COc1ccc(/C=C/C(=O)c2ccc(NC3=C(Cl)C(=O)c4ccccc4C3=O)cc2)cc1OC [Compound 7, (E)-2-Chloro-3-((4-(3-(3,4-dimethoxyphenyl)acryloyl)phenyl)amino)naphthalene-1,4-dione] | 7.32 ± 0.37 |  | 62.06 ± 0.14 | 1.27 ± 0.12 | 1.86 ± 0.06 | 1.16 ± 0.03 | 2.93 ± 0.16 | inactive | > 50 |  |  |
| 0.00096 ± 5e-05 | > 70 | COc1cc(/C=C/C(=O)c2cccc(NC3=C(Cl)C(=O)c4ccccc4C3=O)c2)cc(OC)c1O [Compound 4, (E)-2-Chloro-3-((3-(3-(4-hydroxy-3,5-dimethoxyphenyl)acryloyl)phenyl)amino)naphthalene-1,4-dione] | 7.06 ± 1.36 | 12.8 ± 0.42 | 25 ± 4.22 | 1.1 ± 0.14 | 2.12 ± 0.11 | 1.43 ± 0.11 | 2.9 ± 0.48 |  |  |  |  |
| 0.00033 ± 1e-05 | > 70 | O=C(/C=C/c1ccc(O)cc1)c1cccc(NC2=C(Cl)C(=O)c3ccccc3C2=O)c1 [Compound 5, (E)-2-Chloro-3-((3-(3-(4-hydroxyphenyl)acryloyl)phenyl)amino)naphthalene-1,4-dione] | 5.65 ± 0.08 | 13.07 ± 0.12 | 31.9 ± 3.71 | 2.19 ± 0.26 | 5.75 | 3.33 ± 0.08 | 11 ± 0.99 |  |  |  |  |
| 0.00169 ± 0.00071 |  | COc1cc(/C=C/C(=O)c2ccc(NC3=C(Cl)C(=O)c4ccccc4C3=O)cc2)cc(OC)c1OC [Compound 8, (E)-2-Chloro-3-((4-(3-(3,4,5-trimethoxyphenyl)acryloyl)phenyl)amino)naphthalene-1,4-dione] | 4.72 ± 0.33 | 10.87 ± 0.01 | 25.8 ± 3.55 | 0.81 ± 0.02 | 1.61 ± 0.07 | 1.09 ± 0.02 | 2.92 ± 0.36 |  |  |  |  |
| 0.0005 ± 4e-05 |  | COc1ccc(/C=C/C(=O)c2ccc(NC3=C(Cl)C(=O)c4ccccc4C3=O)cc2)cc1O [Compound 9, (E)-2-Chloro-3-((4-(3-(3-hydroxy-4-methoxyphenyl)acryloyl)phenyl)amino)naphthalene-1,4-dione] | 6.85 ± 1.2 |  |  | 0.83 ± 0.01 | 24.1 ± 1.61 | 6.81 ± 0.52 | 14.94 ± 0.09 | inactive | > 50 | inactive | > 50 |
| 0.00313 ± 0.00067 | > 70 | O=C(/C=C/c1ccc(O)cc1)c1ccc(NC2=C(Cl)C(=O)c3ccccc3C2=O)cc1 [Compound 10, (E)-2-Chloro-3-((4-(3-(4-hydroxyphenyl)acryloyl)phenyl)amino)naphthalene-1,4-dione] | 7.7 ± 2.85 | 57.5 ± 1.28 | 44.1 ± 4.06 | 2.35 ± 0.39 | 3.21 ± 0.06 | 1.37 ± 0.07 | 8.31 ± 3.3 |  |  |  |  |
